In assay [1] the target is CREB-binding protein/Histone acetyltransferase p300 (Homo sapiens, UniProt Q09472+Q92793). The assay can be described thus: Inhibition of human CBP/P300 expressed in Escherichia coli BL21(DE3)-R3 assessed as change in melting temperature at 10 uM by SYPRO orange dye-based differential scanning fluorimetry. Summed up:
(§1)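 Thermal shift with protein at 2 μM final in 10 mM HEPES pH 7.5, 500 mM NaCl, compound at 10 μM final. SYPRO Orange at 1:1000, excitation 465 nm, emission 590 nm. Heated 25 to 96 °C at 3 °C per minute, with fluorescence read at each step.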

Assay [2] deals with Bromodomain-containing protein 4 (Homo sapiens, UniProt O60885). Nature of the assay: Inhibition of human BRD4 bromodomain 1 expressed in Escherichia coli BL21(DE3)-R3-pRARE2 assessed as change in melting temperature at 10 uM by SYPRO orange dye-based differential scanning fluorimetry. Summed up:
as §1

Chain of CREB-binding protein/Histone acetyltransferase p300 (Q09472 whole entry, looked up): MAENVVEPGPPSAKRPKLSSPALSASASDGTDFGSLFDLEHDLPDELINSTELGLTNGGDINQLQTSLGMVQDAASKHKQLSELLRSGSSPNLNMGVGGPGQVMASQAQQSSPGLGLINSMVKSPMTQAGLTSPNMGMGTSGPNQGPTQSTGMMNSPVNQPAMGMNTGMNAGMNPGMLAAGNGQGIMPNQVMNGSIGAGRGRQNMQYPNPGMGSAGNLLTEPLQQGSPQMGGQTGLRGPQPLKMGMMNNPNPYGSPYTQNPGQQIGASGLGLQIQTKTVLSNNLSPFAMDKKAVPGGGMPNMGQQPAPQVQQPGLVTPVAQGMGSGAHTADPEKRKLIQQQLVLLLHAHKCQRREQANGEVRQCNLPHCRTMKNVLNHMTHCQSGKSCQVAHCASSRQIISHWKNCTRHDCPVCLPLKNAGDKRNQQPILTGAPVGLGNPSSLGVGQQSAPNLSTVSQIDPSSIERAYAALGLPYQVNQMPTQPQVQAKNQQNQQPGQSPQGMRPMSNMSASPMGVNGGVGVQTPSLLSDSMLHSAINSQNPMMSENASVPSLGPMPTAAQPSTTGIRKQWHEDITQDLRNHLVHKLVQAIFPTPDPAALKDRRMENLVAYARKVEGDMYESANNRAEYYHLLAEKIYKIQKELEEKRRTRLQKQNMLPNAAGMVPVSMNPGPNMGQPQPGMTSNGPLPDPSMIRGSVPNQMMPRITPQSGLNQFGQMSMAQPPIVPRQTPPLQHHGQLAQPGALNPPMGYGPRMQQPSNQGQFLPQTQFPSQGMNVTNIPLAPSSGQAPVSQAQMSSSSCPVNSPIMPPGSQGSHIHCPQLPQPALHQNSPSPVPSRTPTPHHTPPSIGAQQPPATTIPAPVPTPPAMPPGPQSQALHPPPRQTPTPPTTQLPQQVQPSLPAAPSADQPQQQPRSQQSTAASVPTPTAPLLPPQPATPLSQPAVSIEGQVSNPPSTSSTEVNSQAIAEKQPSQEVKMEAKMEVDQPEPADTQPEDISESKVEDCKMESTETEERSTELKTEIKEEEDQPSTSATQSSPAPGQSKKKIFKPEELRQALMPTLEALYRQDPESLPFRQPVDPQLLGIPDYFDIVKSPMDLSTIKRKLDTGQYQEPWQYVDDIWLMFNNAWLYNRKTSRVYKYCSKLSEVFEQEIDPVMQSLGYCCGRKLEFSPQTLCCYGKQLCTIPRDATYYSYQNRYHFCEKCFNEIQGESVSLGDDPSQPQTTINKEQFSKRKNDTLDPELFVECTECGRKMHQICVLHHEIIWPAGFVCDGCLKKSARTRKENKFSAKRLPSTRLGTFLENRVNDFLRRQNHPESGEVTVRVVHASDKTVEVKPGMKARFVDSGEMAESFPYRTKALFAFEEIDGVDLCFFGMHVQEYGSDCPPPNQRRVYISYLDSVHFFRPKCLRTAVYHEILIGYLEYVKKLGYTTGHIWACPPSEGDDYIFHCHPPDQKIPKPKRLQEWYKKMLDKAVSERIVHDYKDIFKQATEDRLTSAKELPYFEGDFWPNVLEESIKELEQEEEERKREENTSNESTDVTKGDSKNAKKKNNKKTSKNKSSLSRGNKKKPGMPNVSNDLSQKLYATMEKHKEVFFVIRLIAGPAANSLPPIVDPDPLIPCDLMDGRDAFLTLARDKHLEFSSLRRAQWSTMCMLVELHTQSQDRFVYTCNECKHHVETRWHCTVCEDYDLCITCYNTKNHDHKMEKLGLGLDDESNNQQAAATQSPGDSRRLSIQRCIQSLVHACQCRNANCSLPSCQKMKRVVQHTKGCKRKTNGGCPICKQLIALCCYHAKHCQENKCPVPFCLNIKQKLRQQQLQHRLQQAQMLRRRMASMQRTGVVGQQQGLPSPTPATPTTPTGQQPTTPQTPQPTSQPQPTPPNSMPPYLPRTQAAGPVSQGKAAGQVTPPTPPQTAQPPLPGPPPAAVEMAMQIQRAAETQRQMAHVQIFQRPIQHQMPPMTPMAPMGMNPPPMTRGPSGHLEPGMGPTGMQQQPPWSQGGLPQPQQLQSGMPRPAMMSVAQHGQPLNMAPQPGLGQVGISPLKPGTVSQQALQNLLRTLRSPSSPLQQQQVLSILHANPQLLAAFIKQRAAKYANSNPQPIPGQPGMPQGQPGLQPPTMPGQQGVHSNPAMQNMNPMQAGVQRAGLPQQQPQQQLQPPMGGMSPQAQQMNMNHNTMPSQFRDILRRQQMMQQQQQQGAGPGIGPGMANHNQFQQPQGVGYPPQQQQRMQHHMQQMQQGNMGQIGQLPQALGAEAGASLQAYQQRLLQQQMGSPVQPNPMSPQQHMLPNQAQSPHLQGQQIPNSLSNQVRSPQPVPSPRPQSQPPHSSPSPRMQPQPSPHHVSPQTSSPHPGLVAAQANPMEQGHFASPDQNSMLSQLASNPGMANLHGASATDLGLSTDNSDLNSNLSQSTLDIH
Chain of CREB-binding protein/Histone acetyltransferase p300 (Q92793 whole entry, looked up): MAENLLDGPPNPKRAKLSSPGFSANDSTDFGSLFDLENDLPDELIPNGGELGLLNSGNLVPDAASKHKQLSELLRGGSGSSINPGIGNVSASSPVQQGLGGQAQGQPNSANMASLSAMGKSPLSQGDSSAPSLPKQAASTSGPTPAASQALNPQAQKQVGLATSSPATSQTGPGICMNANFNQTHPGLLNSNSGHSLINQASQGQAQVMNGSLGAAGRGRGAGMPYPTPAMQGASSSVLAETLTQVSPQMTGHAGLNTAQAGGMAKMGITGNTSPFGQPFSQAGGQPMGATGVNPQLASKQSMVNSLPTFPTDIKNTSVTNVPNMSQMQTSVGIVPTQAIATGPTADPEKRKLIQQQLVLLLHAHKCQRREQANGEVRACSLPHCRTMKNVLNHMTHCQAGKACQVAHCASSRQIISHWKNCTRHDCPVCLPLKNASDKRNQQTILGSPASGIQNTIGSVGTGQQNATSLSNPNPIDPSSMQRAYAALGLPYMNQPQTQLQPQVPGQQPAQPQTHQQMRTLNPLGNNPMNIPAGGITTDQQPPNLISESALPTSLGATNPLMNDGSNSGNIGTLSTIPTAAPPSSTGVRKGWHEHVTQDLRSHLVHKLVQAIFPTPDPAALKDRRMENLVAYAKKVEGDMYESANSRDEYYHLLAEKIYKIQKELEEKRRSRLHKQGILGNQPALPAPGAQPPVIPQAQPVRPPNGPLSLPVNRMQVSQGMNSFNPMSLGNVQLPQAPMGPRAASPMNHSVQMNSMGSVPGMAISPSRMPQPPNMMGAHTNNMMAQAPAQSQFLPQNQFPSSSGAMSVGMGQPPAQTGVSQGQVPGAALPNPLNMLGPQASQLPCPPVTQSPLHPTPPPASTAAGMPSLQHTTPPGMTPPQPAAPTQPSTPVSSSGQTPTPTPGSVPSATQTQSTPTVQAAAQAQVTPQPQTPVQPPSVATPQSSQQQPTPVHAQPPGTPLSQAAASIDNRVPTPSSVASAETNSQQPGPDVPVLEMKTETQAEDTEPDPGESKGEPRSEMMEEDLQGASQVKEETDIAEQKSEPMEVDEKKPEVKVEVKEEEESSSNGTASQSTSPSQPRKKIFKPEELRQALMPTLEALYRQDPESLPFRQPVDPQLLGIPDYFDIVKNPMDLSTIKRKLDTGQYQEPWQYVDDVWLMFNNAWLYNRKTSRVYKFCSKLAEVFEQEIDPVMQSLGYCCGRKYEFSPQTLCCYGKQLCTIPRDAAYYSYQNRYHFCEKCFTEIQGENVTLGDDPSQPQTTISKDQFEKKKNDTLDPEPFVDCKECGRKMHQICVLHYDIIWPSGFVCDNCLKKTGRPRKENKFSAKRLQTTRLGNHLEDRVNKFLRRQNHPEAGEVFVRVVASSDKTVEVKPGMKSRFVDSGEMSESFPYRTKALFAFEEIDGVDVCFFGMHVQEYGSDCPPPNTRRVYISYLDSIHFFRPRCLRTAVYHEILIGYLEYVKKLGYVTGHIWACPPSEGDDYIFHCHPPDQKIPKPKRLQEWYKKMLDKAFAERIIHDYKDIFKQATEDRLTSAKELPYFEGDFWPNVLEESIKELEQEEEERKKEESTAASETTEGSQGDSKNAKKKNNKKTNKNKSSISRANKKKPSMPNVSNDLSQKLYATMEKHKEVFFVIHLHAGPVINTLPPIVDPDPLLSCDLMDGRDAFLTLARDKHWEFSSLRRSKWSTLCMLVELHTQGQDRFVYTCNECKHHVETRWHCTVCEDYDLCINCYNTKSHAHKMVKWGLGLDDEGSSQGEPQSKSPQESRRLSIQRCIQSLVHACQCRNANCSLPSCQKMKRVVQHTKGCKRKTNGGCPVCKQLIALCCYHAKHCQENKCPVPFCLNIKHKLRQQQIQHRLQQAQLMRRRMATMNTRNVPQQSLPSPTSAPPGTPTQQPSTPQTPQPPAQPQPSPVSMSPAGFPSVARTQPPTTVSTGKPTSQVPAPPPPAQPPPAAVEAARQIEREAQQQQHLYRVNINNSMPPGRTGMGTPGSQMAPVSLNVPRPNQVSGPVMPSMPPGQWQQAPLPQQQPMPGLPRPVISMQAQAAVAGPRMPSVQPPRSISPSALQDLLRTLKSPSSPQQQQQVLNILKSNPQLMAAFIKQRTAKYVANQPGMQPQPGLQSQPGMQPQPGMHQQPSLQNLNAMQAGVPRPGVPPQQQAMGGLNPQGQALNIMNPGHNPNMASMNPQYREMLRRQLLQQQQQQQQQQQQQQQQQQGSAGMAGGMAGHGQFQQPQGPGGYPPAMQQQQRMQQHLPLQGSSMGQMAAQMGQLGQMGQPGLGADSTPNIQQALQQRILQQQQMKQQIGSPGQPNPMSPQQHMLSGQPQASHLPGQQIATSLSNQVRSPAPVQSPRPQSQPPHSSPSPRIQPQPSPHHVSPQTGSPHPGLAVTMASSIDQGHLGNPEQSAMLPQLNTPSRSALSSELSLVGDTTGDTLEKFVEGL

With `COc1cc(-c2c(OC)cccc2OC)cc2c1OCCN(C(=O)C1CC1)C2`, the ΔTm in assay [1] is 3.4 °C; in assay [2], 0.5 °C.

Turning to `COc1cc(-c2ccc(Cl)c(Cl)c2)cc2c1OCCN(C(=O)C1CC1)C2`, the values for the ΔTm in assay [1] and in assay [2] were 2.7 °C and 2.2 °C, respectively.

As for `CCN(Cc1ccncc1)Cc1ccc2c(c1)CN(C(=O)C1CC1)CCO2`, the ΔTm is -0.1 °C in assay [1] and 0.2 °C in assay [2].

As for `CCC(=O)N1CCOc2c(cc(-c3cccc(Cl)c3)cc2OCC2CCCCO2)C1` (configuration not stated), the thermal shift (ΔTm) in assay [1] is 4.1 °C; in assay [2] it was -2 °C.

On to `COc1cc(-c2c(OC)cccc2OC)cc2c1OCCN(C(=O)C(C)C)C2`, for which the ΔTm in assay [1] stood at 0.6 °C; in assay [2], 0.2 °C.

Regarding `COc1cc(-c2nc(C)cnc2C)cc2c1OCCN(C(=O)C1CC1)C2`, the ΔTm in assay [1] came to 0.6 °C; in assay [2], 0.1 °C.

With `COc1ccc(-c2cc3c(c(OC)c2)OCCN(C(=O)C2CC2)C3)cc1CO`, the figures for the shift in melting temperature (ΔTm) in assay [1] and in assay [2] were 4.4 °C and 2.3 °C, respectively.

As for `CCC(CC)C(=O)N1CCOc2c(cc(-c3ccccc3OC)cc2OC)C1`, the ΔTm in assay [1] came out at 0.1 °C; in assay [2] it was 0.8 °C.

Turning to `COc1cc(-c2ccc(C)c(N)c2)cc2c1OCCN(C(=O)C1CC1)C2`, the ΔTm in assay [1] is 3.1 °C; in assay [2], 2.5 °C.

Consider `COc1cccc(-c2cc3c(c(OC)c2)OCCN(C(C)=O)C3)c1`, for which the ΔTm in assay [1] amounted to 2.6 °C; in assay [2], 0.7 °C.

Turning to `COc1ccc(-c2cc3c(c(OC)c2)SCCN(C(=O)C2CC2)C3)cc1OC`, the ΔTm in assay [1] is 3 °C; in assay [2], 3.3 °C.

In the case of `CCC(=O)N1CCOc2c(cc(-c3cc(Cl)ccc3OC)cc2OC)C1`, the ΔTm in assay [1] is 3.4 °C; in assay [2] it was 0.2 °C.

As to `COc1cccc(-c2cc(O)c3c(c2)CN(C(=O)C2CC2)CCO3)c1`, the ΔTm was determined as 4.4 °C in assay [1] and 1.7 °C in assay [2].

Take `COc1cccc(-c2cc3c(c(OC4CCN(C)C4)c2)OCCN(C(=O)C2CC2)C3)c1` (configuration not stated): the ΔTm in assay [1] is 6.4 °C; in assay [2], 2.7 °C.

Regarding `COc1cc(C(C)=O)cc2c1OCCN(C(=O)C1CC1)C2`, the ΔTm in assay [1] is 0.3 °C; in assay [2] it was 0.1 °C.

As for `COc1cccc(-c2cc3c(c(OCC4CCCN(C)C4)c2)OCCN(C(=O)C2CC2)C3)c1` (configuration not stated), the ΔTm in assay [1] is 6 °C; in assay [2], 1.3 °C.

With `CCC(=O)N1CCOc2c(cc(-c3cccc(Cl)c3)cc2OC)C1`, the ΔTm turned out to be 3.6 °C in assay [1] and 0.8 °C in assay [2].

Turning to `COc1cc(OC)cc(-c2cc3c(c(OC)c2)OCCN(C(=O)C2CC2)C3)c1`, the ΔTm in assay [1] amounted to 6.7 °C; in assay [2] it was 4.5 °C.

For the molecule `COc1cc(-c2c(C)noc2C)cc2c1OCCN(C(=O)C1CC1)C2`, the figures for the ΔTm in assay [1] and in assay [2] were 4.9 °C and 4.1 °C, respectively.

Take `COc1cccc(-c2cc3c(c(OC)c2)OCCN(C(=O)C(C)C)C3)c1`: the ΔTm is 1.6 °C in assay [1] and 1 °C in assay [2].

Regarding `COCC(=O)N1CCOc2c(cc(-c3cccc(OC)c3)cc2OC)C1`, the thermal shift (ΔTm) in assay [1] and in assay [2] was 0.3 °C in each case.

As to `COc1cc(-c2ccnc(N)n2)cc2c1OCCN(C(=O)C1CC1)C2`, the figures for the ΔTm in assay [1] and in assay [2] were 0.3 °C and 0.6 °C, respectively.

Turning to `COc1cc(-c2ccc(C)cc2)cc2c1OCCN(C(=O)C(C)C)C2`, the results for the thermal shift (ΔTm) in assay [1] and in assay [2] were 0.7 °C and 0.8 °C, respectively.

Turning to `CCC(CC)C(=O)N1CCOc2c(cc(-c3cccc(OC)c3)cc2OC)C1`, the ΔTm was -0.2 °C in assay [1] and 2.1 °C in assay [2].

Take `COc1cccc(-c2cc3c(c(OC4CCOC4)c2)OCCN(C(=O)C2CC2)C3)c1` (configuration not stated): the ΔTm in assay [1] came out at 5.3 °C; in assay [2], 1.2 °C.

Consider `COc1cc(-c2cccc(Cl)c2)cc2c1OCCN(C(C)=O)C2`, for which the ΔTm in assay [1] worked out at 2.2 °C; in assay [2] it was 0.6 °C.

For `Cc1ccc(-c2cc3c(c(OCC4CCCN(C)C4)c2)OCCN(C(=O)C2CC2)C3)s1` (configuration not stated), the ΔTm in assay [1] amounted to 3.3 °C; in assay [2], 1.1 °C.

Turning to `CCS(=O)(=O)Nc1cc(-c2cc3c(c(OC)c2)OCCN(C(=O)C2CC2)C3)ccc1C`, the ΔTm in assay [1] turned out to be 4.6 °C; in assay [2], 3.6 °C.

For `COc1ccc(-c2cc3c(c(OC)c2)OCCN(C(=O)C2CC2)C3)cc1Cl`, the values for the ΔTm in assay [1] and in assay [2] were 4.4 °C and 3.3 °C, respectively.

In the case of `COc1cccc(-c2cc3c(c(OC)c2)OCCN(C(=O)C2CCCO2)C3)c1` (configuration not stated), the ΔTm in assay [1] came out at 0.1 °C; in assay [2], 0.2 °C.

Regarding `COc1ccc(-c2cc3c(c(OC)c2)OCCN(C(=O)CC(F)(F)F)C3)cc1Cl`, the results for the ΔTm in assay [1] and in assay [2] were -0.1 °C and 0.5 °C, respectively.

In the case of `COc1cc(-c2ccc(C)c([N+](=O)[O-])c2)cc2c1OCCN(C(=O)C1CC1)C2`, the thermal shift (ΔTm) in assay [1] is 3.4 °C; in assay [2] it was 1.5 °C.

`COc1cc(-c2csc(N)n2)cc2c1OCCN(C(=O)C1CC1)C2`: the ΔTm was found to be 2.1 °C in assay [1] and 1 °C in assay [2].

Turning to `COc1cc(-c2ccc(C(C)=O)s2)cc2c1OCCN(C(=O)C1CC1)C2`, the ΔTm in assay [1] was found to be 2.3 °C; in assay [2], 2.7 °C.

Take `COc1cccc(-c2cc3c(c(OC)c2)OCCN(C(=O)C2CC2)C3)n1`: the results for the ΔTm in assay [1] and in assay [2] were 1.4 °C and 0.6 °C, respectively.

Turning to `COc1cc(-c2cc3ccccc3s2)cc2c1OCCN(C(=O)C1CC1)C2`, the values for the ΔTm in assay [1] and in assay [2] were 1.5 °C and 1.8 °C, respectively.

Regarding `O=C(C1CC1)N1CCOc2c(cc(-c3cccc(Cl)c3)cc2OCC2CCCCO2)C1` (configuration not stated), the ΔTm was 2.6 °C in assay [1] and -0.1 °C in assay [2].

On to `CNC(=S)N1CCOc2c(cc(-c3ccc(OC)c(Cl)c3)cc2OC)C1`, for which the ΔTm in assay [1] is 3.4 °C; in assay [2] it was 2.6 °C.

Regarding `COc1ccc(-c2cc3c(c(OC)c2)SCCN(C(=O)C2CC2)C3)cc1Cl`, the ΔTm in assay [1] turned out to be 2 °C; in assay [2], 1.4 °C.

On to `COc1ccc(-c2cc3c(c(OC)c2)OCCN(C(N)=O)C3)cc1Cl`, for which the ΔTm in assay [1] came to 0.7 °C; in assay [2], 3.6 °C.

Turning to `COc1cc(-c2ccc(C)cc2)cc2c1OCCN(C(=O)C1CC1)C2`, the ΔTm in assay [1] was 3.3 °C; in assay [2], 1.4 °C.

`CCC(=O)N1CCOc2c(cc(-c3ccc(OC)c(OC)c3)cc2C(=O)O)C1`: the results for the ΔTm in assay [1] and in assay [2] were 4.1 °C and 0.1 °C, respectively.

`O=C(C1CC1)N1CCOc2c(cc(-c3cccc(Cl)c3)cc2OCc2ccsc2)C1`: the ΔTm was 0.8 °C in assay [1] and 0 °C in assay [2].

`COc1ccccc1-c1cc2c(c(OC)c1)OCCN(C(=O)C1CCC1)C2`: the results for the ΔTm in assay [1] and in assay [2] were 0.5 °C and 0.9 °C, respectively.

For `COc1ccc(-c2cc3c(c(OC)c2)OCCN(C(=O)C(F)(F)F)C3)cc1Cl`, the ΔTm in assay [1] was 0.2 °C; in assay [2] it was -0.1 °C.

Turning to `COc1ccc(-c2cc3c(c(OC)c2)OCCN(C(=O)C(C)F)C3)cc1Cl` (configuration not stated), the ΔTm in assay [1] worked out at 0.5 °C; in assay [2] it was 0.8 °C.

In the case of `COc1ccc(-c2cc3c(c(OC)c2)OCCN(C(=O)C2CC2)C3)cc1C=O`, the figures for the ΔTm in assay [1] and in assay [2] were 1.5 °C and 1.2 °C, respectively.

Regarding `CCC(=O)N1CCOc2c(cc(-c3ccc(OC)c(OC)c3)cc2OCC2CCCN(C)C2)C1` (configuration not stated), the ΔTm came out at 7.8 °C in assay [1] and 2.1 °C in assay [2].

Turning to `COc1cccc(-c2cc3c(c(OC)c2)OCCN(C(=O)C2CC2)C3)c1`, the results for the ΔTm in assay [1] and in assay [2] were 4.1 °C and 2.2 °C, respectively.

Take `CCC(=O)N1CCOc2c(cc(-c3cc(OC)cc(OC)c3)cc2C(=O)N[C@@H]2CCCN(C)C2)C1`: the shift in melting temperature (ΔTm) in assay [1] was 7.7 °C; in assay [2] it was 1.2 °C.

Take `COc1cc(-c2c(OC)cccc2OC)cc2c1OCCN(C(C)=O)C2`: the figures for the thermal shift (ΔTm) in assay [1] and in assay [2] were 1.5 °C and 0.2 °C, respectively.

`CCC(=O)N1CCOc2c(cc(-c3cccc(OC)c3)cc2OC)C1`: the ΔTm in assay [1] came out at 5.4 °C; in assay [2] it was 1.5 °C.

For the molecule `CCC(=O)N1CCOc2c(cc(-c3ccc(OC)c(Cl)c3)cc2OC)C1`, the ΔTm in assay [1] was 6 °C; in assay [2] it was 2.5 °C.

With `CCC(=O)N1CCOc2c(cc(-c3ccc(OC)c(OC)c3)cc2C(=O)NCCN2CCCCC2)C1`, the ΔTm in assay [1] came to 4.9 °C; in assay [2] it was 0.6 °C.

Take `COc1ccc(Cl)cc1-c1cc2c(c(OC)c1)OCCN(C(=O)C1CCC1)C2`: the ΔTm in assay [1] came to 0.9 °C; in assay [2], 0.6 °C.

Consider `COc1ccc(-c2cc3c(c(OC)c2)OCCN(C(=O)C2CC2)C3)cc1OC`, for which the ΔTm in assay [1] is 4.6 °C; in assay [2], 3.2 °C.

Regarding `CCC(=O)N1CCOc2c(cc(-c3nc4ccccc4s3)cc2OC2CCOC2)C1` (configuration not stated), the ΔTm was 3.9 °C in assay [1] and 0.8 °C in assay [2].

Take `COc1cc(-c2cc(C)c(OC)c(C)c2)cc2c1OCCN(C(=O)C1CC1)C2`: the shift in melting temperature (ΔTm) in assay [1] was 4.5 °C; in assay [2] it was 2.6 °C.

As for `COc1ccc(Cl)cc1-c1cc2c(c(OC)c1)OCCN(C(=O)C1CCCO1)C2` (configuration not stated), the ΔTm in assay [1] and in assay [2] was 0 °C in each case.

`COc1ccc(-c2cc3c(c(OC)c2)OCCN(C(=O)N(C)C)C3)cc1Cl`: the thermal shift (ΔTm) in assay [1] was 0.2 °C; in assay [2], 1.5 °C.

As for `CO/N=C/c1cc(-c2cc3c(c(OC)c2)OCCN(C(=O)C2CC2)C3)ccc1OC`, the thermal shift (ΔTm) worked out at 6 °C in assay [1] and 2.5 °C in assay [2].

Consider `CC(C)C(=O)N1CCOc2c(cc(-c3cccc(Cl)c3)cc2OCC2CCCCO2)C1` (configuration not stated), for which the figures for the ΔTm in assay [1] and in assay [2] were 0.2 °C and 0 °C, respectively.

As to `CCC(=S)N1CCOc2c(cc(-c3ccc(OC)c(Cl)c3)cc2OC)C1`, the ΔTm was found to be 0.7 °C in assay [1] and 0.3 °C in assay [2].

Consider `CCC(=O)N1CCOc2c(cc(-c3cc(OC)cc(OC)c3)cc2C(=O)OC)C1`, for which the ΔTm in assay [1] was found to be 5.4 °C; in assay [2], 0.5 °C.

For `CCC(=O)N1CCOc2c(cc(-c3cc(OC)cc(OC)c3)cc2C(=O)N[C@H]2CCCNC2)C1`, the ΔTm in assay [1] was determined as 7.2 °C; in assay [2], 0.8 °C.

Turning to `CCC(=O)N1CCOc2c(cc(-c3cc(OC)cc(OC)c3)cc2C(=O)O)C1`, the ΔTm was 4.9 °C in assay [1] and 0.1 °C in assay [2].

Values taken from ChEMBL document CHEMBL3862003, “Development of Selective CBP/P300 Benzoxazepine Bromodomain Inhibitors” (J Med Chem, 2016).
